ChEMBL document CHEMBL3992547, “Antimicrobial activity of rhodanine-3-acetic acid derivatives” (Bioorg Med Chem, 2017)
Converted amounts (≈) assume the structure as drawn. The source made the active and inactive calls. The calls are words filed in the database; no cut-off is given here.

Columns and labels:
[1] = tested on: Mycobacterium tuberculosis; experiment: Antimycobacterial activity against Mycobacterium tuberculosis H37Rv 331/88 measured after 14 days by micromethod; assay type: functional; conditions: H37Rv 331/88, 336 h
[2] = tested on: Mycobacterium tuberculosis; experiment: Antimycobacterial activity against Mycobacterium tuberculosis H37Rv 331/88 measured after 21 days by micromethod; assay type: functional; conditions: H37Rv 331/88, 504 h
[3] = tested on: Mycobacterium avium; experiment: Antimycobacterial activity against Mycobacterium avium 330/88 measured after 14 days by micromethod; assay type: functional; conditions: 330/88, 336 h
[4] = tested on: Mycobacterium avium; experiment: Antimycobacterial activity against Mycobacterium avium 330/88 measured after 21 days by micromethod; assay type: functional; conditions: 330/88, 504 h
[5] = tested on: Mycobacterium kansasii; experiment: Antimycobacterial activity against Mycobacterium kansasii isolate 235/80 after 7 days by micromethod; assay type: functional; conditions: isolate 235/80, 168 h
[6] = tested on: Mycobacterium kansasii; experiment: Antimycobacterial activity against Mycobacterium kansasii isolate 235/80 after 14 days by micromethod; assay type: functional; conditions: isolate 235/80, 336 h
[7] = tested on: Mycobacterium kansasii; experiment: Antimycobacterial activity against Mycobacterium kansasii isolate 235/80 after 21 days by micromethod; assay type: functional; conditions: isolate 235/80, 504 h
[8] = tested on: Mycobacterium kansasii; experiment: Antimycobacterial activity against Mycobacterium kansasii isolate 6509/96 after 7 days by micromethod; assay type: functional; conditions: isolate 6509/96, 168 h
[9] = tested on: Mycobacterium kansasii; experiment: Antimycobacterial activity against Mycobacterium kansasii isolate 6509/96 after 14 days by micromethod; assay type: functional; conditions: isolate 6509/96, 336 h
[10] = tested on: Mycobacterium kansasii; experiment: Antimycobacterial activity against Mycobacterium kansasii isolate 6509/96 after 21 days by micromethod; assay type: functional; conditions: isolate 6509/96, 504 h
[11] = Solubility of the compound in Sula's semisynthetic medium up to 1 mM; assay type: physicochemical
[12] = tested on: Klebsiella pneumoniae; experiment: Antibacterial activity against Klebsiella pneumoniae D 11750/08 up to 500 uM incubated for 24 to 48 hrs under dark condition by microdilution broth assay; assay type: functional
Outline: (§1)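 Broth microdilution per M07-A07, modified, in Mueller-Hinton broth adjusted to pH 7.4 (±0.2). Inoculum is prepared in sterile water to McFarland 0.5 (1.5 × 10⁸ CFU/mL). Plates are incubated in the dark at 35 °C in humid air. MIC is read after 24 and 48 h as at least 95% growth reduction versus control (IC₉₅).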

[13] = tested on: Klebsiella pneumoniae; experiment: Antibacterial activity against ESBL positive Klebsiella pneumoniae J 14368/08 up to 500 uM incubated for 24 to 48 hrs under dark condition by microdilution broth assay; assay type: functional; outline: as §1
[14] = tested on: Pseudomonas aeruginosa; experiment: Antibacterial activity against Pseudomonas aeruginosa CCM 1961 up to 500 uM incubated for 24 to 48 hrs under dark condition by microdilution broth assay; assay type: functional; outline: as §1
[15] = tested on: Pichia kudriavzevii; experiment: Antifungal activity against Candida krusei E28 after 24 to 48 hrs hrs by microdilution broth assay; assay type: functional
Outline: (§2)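 Broth microdilution per CLSI M27-A3 and M38-A2 in RPMI 1640 with glutamine, buffered to pH 7.0 with MOPS. Compounds are diluted in DMSO. Final inoculum is 5 × 10³ CFU/mL for yeasts and 0.5–5 × 10⁴ CFU/mL for moulds. Plates are incubated in the dark at 35 °C in humid air and read visually and/or at 540 nm after 24 and 48 h. MIC is ≥80% growth reduction (IC₈₀) for yeasts and ≥50% (IC₅₀) for filamentous fungi.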

[16] = tested on: Lichtheimia corymbifera; experiment: Antifungal activity against Absidia corymbifera 272 after 24 to 48 hrs hrs by microdilution broth assay; assay type: functional; outline: as §2
[17] = tested on: Staphylococcus aureus; experiment: Antibacterial activity against Staphylococcus aureus CCM 4516/08 incubated for 24 hrs under dark condition by microdilution broth assay; assay type: functional; conditions: CCM 4516/08, 24 h; outline: as §1
[18] = tested on: Staphylococcus aureus; experiment: Antibacterial activity against Staphylococcus aureus CCM 4516/08 incubated for 48 hrs under dark condition by microdilution broth assay; assay type: functional; conditions: CCM 4516/08, 48 h; outline: as §1
[19] = tested on: Staphylococcus aureus; experiment: Antibacterial activity against methicillin-resistant Staphylococcus aureus H 5996/08 incubated for 24 hrs under dark condition by microdilution broth assay; assay type: functional; conditions: H 5996/08, 24 h
Outline: (§3)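 Microdilution broth method modified per M07-A07, in Mueller-Hinton broth adjusted to pH 7.4 (±0.2). Inoculum made in sterile water to 0.5 McFarland (1.5 × 10⁸ CFU/mL). Plates incubated in the dark at 35 °C in a humid atmosphere, with reads at 24 and 48 h. MIC taken as at least 95% growth reduction (IC₉₅) versus control.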

[20] = tested on: Staphylococcus aureus; experiment: Antibacterial activity against methicillin-resistant Staphylococcus aureus H 5996/08 incubated for 48 hrs under dark condition by microdilution broth assay; assay type: functional; conditions: H 5996/08, 48 h; outline: as §3
[21] = tested on: Staphylococcus epidermidis; experiment: Antibacterial activity against Staphylococcus epidermidis H 6966/08 incubated for 24 hrs under dark condition by microdilution broth assay; assay type: functional; conditions: H 6966/08, 24 h; outline: as §1
[22] = tested on: Staphylococcus epidermidis; experiment: Antibacterial activity against Staphylococcus epidermidis H 6966/08 incubated for 48 hrs under dark condition by microdilution broth assay; assay type: functional; conditions: H 6966/08, 48 h; outline: as §1
[23] = tested on: Escherichia coli; experiment: Antibacterial activity against Escherichia coli CCM 4517 incubated for 24 hrs under dark condition by microdilution broth assay; assay type: functional; conditions: CCM 4517, 24 h; outline: as §1
[24] = tested on: Escherichia coli; experiment: Antibacterial activity against Escherichia coli CCM 4517 incubated for 48 hrs under dark condition by microdilution broth assay; assay type: functional; conditions: CCM 4517, 48 h; outline: as §1
[25] = tested on: Enterococcus; experiment: Antibacterial activity against Enterococcus sp. J 14365/08 incubated for 24 hrs under dark condition by microdilution broth assay; conditions: J 14365/08, 24 h
[26] = tested on: Enterococcus; experiment: Antibacterial activity against Enterococcus sp. J 14365/08 incubated for 48 hrs under dark condition by microdilution broth assay; conditions: J 14365/08, 48 h

SMILES	MIC [1] [µM]	MIC [2] [µM]	MIC [3] [µM]	MIC [4] [µM]	MIC [5] [µM]	MIC [6] [µM]	MIC [7] [µM]	MIC [8] [µM]	MIC [9] [µM]	MIC [10] [µM]	solubility [11]	Activity [12]	Activity [13]	Activity [14]	Activity [15]	Activity [16]	also measured
Cc1ccc(OC(=O)CN2C(=O)CSC2=S)cc1	1000 (≈ 281 µg/mL)	1000 (≈ 281 µg/mL)	1000 (≈ 281 µg/mL)	1000 (≈ 281 µg/mL)	1000 (≈ 281 µg/mL)	1000 (≈ 281 µg/mL)	1000 (≈ 281 µg/mL)	1000 (≈ 281 µg/mL)	1000 (≈ 281 µg/mL)	1000 (≈ 281 µg/mL)	Soluble	inactive	inactive	inactive	inactive	inactive	
O=C(CN1C(=O)CSC1=S)Nc1ccc(Cl)cc1	32 (≈ 9.63 µg/mL)	62.5 (≈ 18.8 µg/mL)	1000 (≈ 301 µg/mL)	1000 (≈ 301 µg/mL)	250 (≈ 75.2 µg/mL)	500 (≈ 150 µg/mL)	500 (≈ 150 µg/mL)	125 (≈ 37.6 µg/mL)	250 (≈ 75.2 µg/mL)	250 (≈ 75.2 µg/mL)	Soluble	inactive	inactive	inactive	inactive	inactive	MIC95 [17]: > 500 µM; MIC95 [18]: > 500 µM; MIC95 [19]: > 500 µM; MIC95 [20]: > 500 µM; MIC95 [21]: 500 µM (≈ 150 µg/mL); MIC95 [22]: > 500 µM; MIC95 [23]: > 500 µM; MIC95 [24]: > 500 µM; MIC95 [25]: 500 µM (≈ 150 µg/mL); MIC95 [26]: > 500 µM
NNC(=O)c1ccncc1 [ISONIAZID]	0.5 (≈ 0.0686 µg/mL)	1 (≈ 0.137 µg/mL)	> 250	> 250	> 250	> 250	> 250	4 (≈ 0.549 µg/mL)	8 (≈ 1.1 µg/mL)	16 (≈ 2.19 µg/mL)							
O=C(O)CN1C(=O)CSC1=S [RHODANINE-3-ACETIC ACID]	1000 (≈ 191 µg/mL)	1000 (≈ 191 µg/mL)	1000 (≈ 191 µg/mL)	1000 (≈ 191 µg/mL)	1000 (≈ 191 µg/mL)	1000 (≈ 191 µg/mL)	1000 (≈ 191 µg/mL)	1000 (≈ 191 µg/mL)	1000 (≈ 191 µg/mL)	1000 (≈ 191 µg/mL)							
O=C(CN1C(=O)CSC1=S)Nc1ccc(C(F)(F)F)cc1	500 (≈ 167 µg/mL)	1000 (≈ 334 µg/mL)	> 1000	> 1000	1000 (≈ 334 µg/mL)	1000 (≈ 334 µg/mL)	1000 (≈ 334 µg/mL)	1000 (≈ 334 µg/mL)	1000 (≈ 334 µg/mL)	1000 (≈ 334 µg/mL)	Soluble	inactive	inactive	inactive	inactive	inactive	
O=C(CN1C(=O)/C(=C/c2ccccc2O)SC1=S)Nc1ccc(Cl)cc1	8 (≈ 3.24 µg/mL)	16 (≈ 6.48 µg/mL)	62.5 (≈ 25.3 µg/mL)	125 (≈ 50.6 µg/mL)	32 (≈ 13 µg/mL)	62.5 (≈ 25.3 µg/mL)	125 (≈ 50.6 µg/mL)	62.5 (≈ 25.3 µg/mL)	125 (≈ 50.6 µg/mL)	125 (≈ 50.6 µg/mL)	Soluble	inactive	inactive	inactive	inactive	inactive	
